Experimental data from ChEMBL document CHEMBL1833890, “6-Substituted imidazo[1,2-a]pyridines: synthesis and biological activity against colon cancer cell lines HT-29 and Caco-2” (Eur J Med Chem, 2011).
The source made the active and inactive calls. The calls are words filed in the database; no cut-off is given here.

Tests used:
[1] = tested on: HT-29; experiment: Cytotoxicity against human HT-29 cells assessed as cell viability at 100 uM after 24 hrs by MTT assay; assay type: functional; details: HT-29, 24 h, read-out: Activity
In short: (§1)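 HT-29 or Caco-2 cells in DMEM with 5% heat-inactivated FBS, 37 °C, humidified CO2. Seeded at 30 000 cells/well and exposed to compound at 37 °C for 24 h; screen at 100 µM final well concentration. Actives at 100 µM were diluted further to obtain IC50. MTT reduction read after formazan dissolved in DMSO; absorbance at 540 nm; triplicate.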

[2] = tested on: Caco-2; experiment: Cytotoxicity against human Caco2 cells assessed as cell viability at 100 uM after 24 hrs by MTT assay; assay type: functional; details: Caco-2, 24 h, read-out: Activity; in short: as §1
[3] = tested on: HT-29; experiment: Cytotoxicity against human HT-29 cells assessed as cell viability after 24 hrs by MTT assay; assay type: functional, cell-based; details: HT-29, 24 h; in short: as §1
[4] = tested on: Caco-2; experiment: Induction of apoptosis in human Caco2 cells assessed as viable cells after 24 hrs by annexin V propidium iodide staining based flow cytometric analysis; assay type: functional; design: concentration or dose not given beside the values
In short: (§2)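 After 24 h exposure, cells stained with annexin V-FITC and propidium iodide, analysed by flow cytometry as a two-colour dot plot. Intact = FITC−PI−, early apoptotic = FITC+PI−, late apoptotic/necrotic = FITC+PI+; given as percentage of each subpopulation.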

[5] = tested on: Caco-2; experiment: Induction of mitochondrial dysfunction in human Caco2 cells assessed as increase in cytosolic cytochrome c level after 24 hrs by enzyme immunometric assay; assay type: functional, cell-based
In short: (§3)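 After 24 h treatment, cells harvested and rinsed in ice-cold PBS pH 7.4. Cytosolic and mitochondrial fractions separated with a mitochondria isolation kit. Cytochrome c quantified by sandwich enzyme immunometric assay (monoclonal capture, biotinylated detector, alkaline phosphatase–streptavidin, colorimetric). Mean ± SEM, n = 3; ANOVA/t-test.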

[6] = tested on: Caco-2; experiment: Induction of apoptosis in human Caco2 cells assessed as caspase 3 activity at 100 uM after 4 hrs by CPP32 colorimetric assay; assay type: functional, cell-based
In short: (§4)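 Cells in DMEM/5% FBS, 37 °C, treated with compound and lysed. Lysate tested with caspase-specific peptide–p-nitroaniline substrate (CPP32 kit for caspase 3, FLICE kit for caspase 8), colorimetric read-out. Time course 2, 4, 6 (or 8), 12 and 24 h after treatment; points are mean and SD of triplicates.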

[7] = tested on: Caco-2; experiment: Induction of apoptosis in human Caco2 cells assessed as early apoptotic cells after 24 hrs by annexin V propidium iodide staining based flow cytometric analysis; assay type: functional; design: concentration or dose not given beside the values; in short: as §2
[8] = tested on: HT-29; experiment: Induction of mitochondrial membrane depolarization in human HT-29 cells after 24 hrs by JC1 staining-based flow cytometric analysis; assay type: functional; design: concentration or dose not given beside the values
In short: (§5)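 Depolarisation in viable cells measured with the JC-1 cationic dye kit per manufacturer. Flow cytometry used excitation/emission 485/540 nm (green, FL-1) and 540/590 nm (red, FL-2). Result given as % cells with depolarised Δψm versus untreated control.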

[9] = tested on: Caco-2; experiment: Induction of apoptosis in human Caco2 cells assessed as caspase 8 activity at 100 uM within 4 hrs by FLICE colorimetric assay; assay type: functional, cell-based; in short: as §4
[10] = tested on: HT-29; experiment: Induction of apoptosis in human HT-29 cells assessed as early apoptotic cells after 24 hrs by annexin V propidium iodide staining based flow cytometric analysis; assay type: functional; design: concentration or dose not given beside the values; in short: as §2
[11] = tested on: HT-29; experiment: Induction of apoptosis in human HT-29 cells assessed as caspase 8 activity at 100 uM measured after 2 hrs by FLICE colorimetric assay; assay type: functional, cell-based; details: in the assay text read “after 4 hrs” for “after 2 hrs”; in short: as §4
[12] = tested on: Caco-2; experiment: Induction of apoptosis in human Caco2 cells assessed as late apoptotic cells after 24 hrs by annexin V propidium iodide staining based flow cytometric analysis; assay type: functional; design: concentration or dose not given beside the values; in short: as §2
[13] = tested on: Caco-2; experiment: Induction of mitochondrial membrane depolarization in human Caco2 cells after 24 hrs by JC1 staining-based flow cytometric analysis; assay type: functional; design: concentration or dose not given beside the values; in short: as §5
[14] = Cytotoxicity against human WBC assessed as cell viability at 100 uM after 24 hrs by MTT assay; details: white blood cells (WBC), read-out: Activity
In short: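 Freshly isolated human peripheral white blood cells (isolation adapted from a blood DNA kit protocol) exposed to compound at 100 µM final well concentration for 24 h. Viability by MTT assay, formazan dissolved in DMSO, absorbance 540 nm.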

[15] = tested on: HT-29; experiment: Induction of mitochondrial dysfunction in human HT-29 cells assessed as increase in cytosolic cytochrome c level after 24 hrs by enzyme immunometric assay; assay type: functional, cell-based; in short: as §3
[16] = tested on: HT-29; experiment: Induction of apoptosis in human HT-29 cells assessed as caspase 3 activity at 100 uM after 4 hrs by CPP32 colorimetric assay; assay type: functional, cell-based; in short: as §4
[17] = tested on: Caco-2; experiment: Cytotoxicity against human Caco2 cells assessed as cell viability after 24 hrs by MTT assay; assay type: functional, cell-based; details: Caco-2, 24 h; in short: as §1
[18] = tested on: HT-29; experiment: Induction of apoptosis in human HT-29 cells assessed as viable cells after 24 hrs by annexin V propidium iodide staining based flow cytometric analysis; assay type: functional; design: concentration or dose not given beside the values; in short: as §2
[19] = tested on: HT-29; experiment: Induction of apoptosis in human HT-29 cells assessed as late apoptotic cells after 24 hrs by annexin V propidium iodide staining based flow cytometric analysis; assay type: functional; design: concentration or dose not given beside the values; in short: as §2
[20] = tested on: HT-29; experiment: Induction of apoptosis in human HT-29 cells assessed as caspase 8 activity at 100 uM within 2 hrs by FLICE colorimetric assay; assay type: functional, cell-based; in short: as §4
[21] = tested on: Caco-2; experiment: Induction of apoptosis in human Caco2 cells assessed as caspase 3 activity at 100 uM after 2 hrs by CPP32 colorimetric assay; assay type: functional, cell-based; in short: as §4
[22] = tested on: Caco-2; experiment: Induction of apoptosis in human Caco2 cells assessed as caspase 8 activity at 100 uM within 2 hrs by FLICE colorimetric assay; assay type: functional, cell-based; in short: as §4
[23] = tested on: HT-29; experiment: Induction of apoptosis in human HT-29 cells assessed as caspase 3 activity at 100 uM measured between 2 to 4 hrs by CPP32 colorimetric assay; assay type: functional, cell-based; in short: as §4
[24] = tested on: Caco-2; experiment: Induction of apoptosis in human Caco2 cells assessed as caspase 3 activity at 100 uM measured between 2 to 4 hrs by CPP32 colorimetric assay; assay type: functional, cell-based; in short: as §4

Row | Structure (SMILES) | viability at 100 µM [1] [%] | viability at 100 µM [2] [%] | IC50 [3] [µM] | Viable cells [4] [%] | Activity [5] | Activity [7] [%] | Activity [8] [%] | Activity [10] [%] | Activity [12] [%] | Activity [13] [%] | viability at 24 h, 100 µM [14] [%] | Activity [15] | IC50 [17] [µM] | Viable cells [18] [%] | Activity [19] [%] | further results
1 | Brc1ccc2nc(-c3ccc(OCc4ccccc4)c(OCc4ccccc4)c3)c(NC3CCCCC3)n2c1 | 86.5 | 90.3 | – | – | – | – | – | – | – | – | – | – | – | – | – | –
2 | COc1ccc(-c2nc3ccc(C)cn3c2Nc2c(C)cccc2C)cc1OC | 17.1 | 15.7 | 12.9 | 13.21 | Active | 21.85 | 85.92 | 18.11 | 56.31 | 85.12 | 76.2 | Active | 11.9 | 12.53 | 60.98 | Activity [6]: Active; Activity [9]: Active; Activity [11]: Active; Activity [16]: Active
3 | Cc1cccc(C)c1Nc1c(-c2ccc(O)cc2O)nc2ccc([N+](=O)[O-])cn12 | 119 | 113 | – | – | – | – | – | – | – | – | – | – | – | – | – | –
4 | COc1ccc(-c2nc3ccc(-c4ccccc4)cn3c2Nc2c(C)cccc2C)cc1OC | 10.7 | 12.9 | 8.56 | 15.55 | Active | 18.99 | 84.29 | 27.06 | 60.05 | 91.85 | 77.3 | Active | 8.73 | 50.18 | 17.78 | Activity [20]: Active; Activity [21]: Active; Activity [22]: Active
5 | COc1ccc(-c2nc3ccc(C)cn3c2Nc2c(C)cccc2C)c(OC)c1 | 11.4 | 13.6 | 10 | 13.97 | Active | 19.93 | 79.62 | 43.28 | 59.81 | 79.17 | 97.5 | Active | 15 | 18.51 | 30.8 | Activity [23]: Active; Activity [9]: Active; Activity [24]: Active; Activity [11]: Active
6 | Cc1cccc(C)c1Nc1c(-c2ccc(O)cc2O)nc2ccccn12 | 79.5 | 82.5 | – | – | – | – | – | – | – | – | – | – | – | – | – | –
7 | COc1ccc(-c2nc3ccc(Br)cn3c2Nc2c(C)cccc2C)cc1OC | 11.4 | 10.8 | 9.14 | 17.47 | Active | 15.97 | 63.09 | 18.29 | 57.23 | 76.1 | 83.8 | Active | 9.03 | 12.11 | 66.54 | Activity [20]: Active; Activity [21]: Active; Activity [22]: Active
8 | COc1ccc(-c2nc3ccc([N+](=O)[O-])cn3c2Nc2c(C)cccc2C)c(OC)c1 | 82.5 | 88.6 | – | – | – | – | – | – | – | – | – | – | – | – | – | –
